Calls of active or inactive are those of the source. No cut-off for these calls is given here.
Columns and labels:
Putative nitroreductase [1] = molecular target: T1, Putative nitroreductase (Staphylococcus saprophyticus subsp. saprophyticus (strain ATCC 15305 / DSM20229 / NCIMB 8711 / NCTC 7292 / S-41), UniProt Q4A0P1); assay: Substrate activity at Staphylococcus saprophyticus nitroreductase NtrB assessed as Kcat/Km using NADH as cofactor in Tris-Cl buffer at pH 7.5 by HPLC analysis relative to CB1954/NfsB; format: ADME
T1 sequence (Q4A0P1 whole entry): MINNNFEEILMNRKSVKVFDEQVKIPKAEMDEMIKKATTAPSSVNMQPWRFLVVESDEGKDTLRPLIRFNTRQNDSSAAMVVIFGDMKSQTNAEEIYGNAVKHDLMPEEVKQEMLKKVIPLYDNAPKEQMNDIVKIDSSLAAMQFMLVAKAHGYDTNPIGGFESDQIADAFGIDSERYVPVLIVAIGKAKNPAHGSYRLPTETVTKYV

[2] = Cytotoxicity against human HUVEC cells assessed as cell viability at 9 to 150 uM after 48 hrs by MTT assay relative to control; format: cell-based; conditions: read-out: Activity
Outline: (§1)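 Hep3B hepatoma, PC-3 prostate cancer and HUVEC (healthy control) cells were exposed to nitro compounds at 150, 75, 38, 19 and 9 µM for 24 h and 48 h. Viability was read by MTT assay, and IC50 values were derived from the growth inhibition curves.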

Hep 3B2 [3] = assay: Cytotoxicity against human Hep3B cells assessed as cell viability after 24 hrs by MTT assay; format: functional, cell-based; outline: as §1
Putative nitroreductase [4] = molecular target: T1, Putative nitroreductase; assay: Substrate activity at Staphylococcus saprophyticus nitroreductase expressed in Escherichia coli BL21 (DE3) assessed as retention time by HPLC analysis; format: ADME
Hep 3B2 [5] = assay: Cytotoxicity against human Hep3B cells assessed as cell viability at 9 to 150 uM after 48 hrs by MTT assay relative to control; format: functional; outline: as §1
[6] = Cytotoxicity against human HUVEC cells assessed as cell viability at 9 to 150 uM after 24 hrs by MTT assay relative to control; format: cell-based; conditions: read-out: Activity; outline: as §1
Hep 3B2 [7] = assay: Cytotoxicity against human Hep3B cells assessed as cell viability at 9 to 150 uM after 24 hrs by MTT assay relative to control; format: functional; outline: as §1
PC-3 [8] = assay: Cytotoxicity against human PC3 cells […] Staphylococcus saprophyticus nitroreductase NtrB assessed as reduction in cell viability in presence of NADH as cofactor after 48 hrs by SRB assay; format: functional, cell-based; conditions: PC-3, 48 h
Outline: (§2)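 Compounds were reduced outside the cells by purified His-tag (Ni column) Ssap-NtrB. The reaction mix held 600 µM NADH and compound (150, 39, 9 µM, or 180, 18, 1.8 nM) and was applied to PC-3 cells. Controls were compound alone in 25 mM Tris/HCl pH 7.5, and enzyme alone at 31 µg/mL. After 48 h, SRB absorbance was read at 492 nm and converted to % viability.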

PC-3 [9] = assay: Cytotoxicity against human PC3 cells assessed as reduction in cell viability after 48 hrs by SRB assay; format: functional, cell-based; outline: as §2
PC-3 [10] = assay: Cytotoxicity against human PC3 cells […] Staphylococcus saprophyticus nitroreductase NtrB assessed as cell viability at 150 uM in presence of NADH as cofactor after 48 hrs by SRB assay relative to control; format: functional; conditions: PC-3, 48 h, read-out: Activity; outline: as §2
PC-3 [11] = assay: Cytotoxicity against human PC3 cells assessed as cell viability at 9 to 150 uM after 24 hrs by MTT assay relative to control; format: functional; outline: as §1
PC-3 [12] = assay: Cytotoxicity against human PC3 cells assessed as cell viability at 9 to 150 uM after 48 hrs by MTT assay relative to control; format: functional; outline: as §1
[13] = substrate: O=C(CC(F)(F)F)Nc1cc(N2CCOCC2)c([N+](=O)[O-])cc1[N+](=O)[O-]; assay: (§3) Substrate activity at Staphylococcus saprophyticus nitroreductase NtrB assessed as Km using NADH as cofactor in Tris-Cl buffer at pH 7.5 by HPLC analysis; format: ADME
[14] = substrate: O=[N+]([O-])c1ccc(N2CCCCC2)c([N+](=O)[O-])c1; assay: as §3; format: ADME
[15] = substrate: O=[N+]([O-])c1cc([N+](=O)[O-])c(Nc2ccc(S(=O)(=O)O)cc2)cc1Nc1ccc(S(=O)(=O)O)cc1; assay: as §3; format: ADME
[16] = substrate: Nc1ccccc1Nc1ccc([N+](=O)[O-])cc1[N+](=O)[O-]; assay: as §3; format: ADME
[17] = substrate: O=[N+]([O-])c1ccc(N2CCOCC2)c([N+](=O)[O-])c1; assay: as §3; format: ADME
[18] = substrate: CCC(=O)Nc1cc(N2CCOCC2)c([N+](=O)[O-])cc1[N+](=O)[O-]; assay: as §3; format: ADME
[19] = substrate: O=[N+]([O-])c1ccc(Nc2ccc3ccccc3c2)c([N+](=O)[O-])c1; assay: Substrate activity at Staphylococcus saprophyticus nitroreductase NtrB assessed as Km using NADPH as cofactor in Tris-Cl buffer at pH 7.5 by HPLC analysis; format: ADME
[20] = substrate: NC(=O)c1cc(N2CC2)c([N+](=O)[O-])cc1[N+](=O)[O-]; assay: Substrate activity at Bacillus amyloliquefaciens nitroreductase ywrO assessed as Km using NADPH as cofactor in sodium phosphate buffer at pH 7.5 by HPLC analysis; format: ADME

CCC(=O)Nc1cc(N2CCOCC2)c([N+](=O)[O-])cc1[N+](=O)[O-]
fold change (FC) (Putative nitroreductase [1]): 4.73 | viability at 48 h, up to 150 µM [2]: 51 to 80% | IC50 (Hep 3B2 [3]): 90.7 µM | Retention_time (Putative nitroreductase [4]): 20.95 min | Activity (Hep 3B2 [5]): 51 - 80% | viability at 24 h, up to 150 µM [6]: 51 to 80%

CN(C)C(=O)Oc1cc(N2CCOCC2)c([N+](=O)[O-])cc1[N+](=O)[O-]
viability at 48 h, up to 150 µM [2]: 51 to 80% | Retention_time (Putative nitroreductase [4]): 19.28 min | Activity (Hep 3B2 [5]): >80% | viability at 24 h, up to 150 µM [6]: 51 to 80% | Activity (Hep 3B2 [7]): >80%

COCCC(=O)Oc1cc(N2CCOCC2)c([N+](=O)[O-])cc1[N+](=O)[O-]
viability at 48 h, up to 150 µM [2]: 51 to 80% | Activity (Hep 3B2 [5]): >80% | viability at 24 h, up to 150 µM [6]: 51 to 80% | Activity (Hep 3B2 [7]): >80%

O=[N+]([O-])c1ccc(N2CCC[C@H]2CO)c([N+](=O)[O-])c1
IC50 (PC-3 [8]): > 150 µM | Activity (PC-3 [9]): inactive | viability at 48 h, up to 150 µM [2]: > 80% | viability at 150 µM (PC-3 [10]): 50% | Retention_time (Putative nitroreductase [4]): 15.1 min | Activity (Hep 3B2 [5]): >80% | viability at 24 h, up to 150 µM [6]: > 80% | Activity (Hep 3B2 [7]): >80%

CCNc1ccc([N+](=O)[O-])cc1[N+](=O)[O-]
IC50 (PC-3 [8]): 6.43 µM | Activity (PC-3 [9]): inactive | viability at 48 h, up to 150 µM [2]: > 80% | Retention_time (Putative nitroreductase [4]): 16.92 min | Activity (Hep 3B2 [5]): 51 - 80% | Activity (PC-3 [11]): >80% | viability at 24 h, up to 150 µM [6]: > 80% | Activity (Hep 3B2 [7]): 51 - 80% | Activity (PC-3 [12]): >80%

COc1cccc(Nc2ccc([N+](=O)[O-])cc2[N+](=O)[O-])c1
IC50 (PC-3 [8]): > 150 µM | Activity (PC-3 [9]): inactive | viability at 48 h, up to 150 µM [2]: > 80% | viability at 150 µM (PC-3 [10]): 50% | Retention_time (Putative nitroreductase [4]): 18.56 min | Activity (Hep 3B2 [5]): >80% | Activity (PC-3 [11]): >80% | viability at 24 h, up to 150 µM [6]: > 80% | Activity (Hep 3B2 [7]): >80% | Activity (PC-3 [12]): >80%

CC(C)CC(=O)Nc1cc(N2CCOCC2)c([N+](=O)[O-])cc1[N+](=O)[O-]
viability at 48 h, up to 150 µM [2]: 51 to 80% | IC50 (Hep 3B2 [3]): 150 µM | Retention_time (Putative nitroreductase [4]): 24.16 min | Activity (Hep 3B2 [5]): 51 - 80% | viability at 24 h, up to 150 µM [6]: 51 to 80%

Nc1ccccc1Nc1ccc([N+](=O)[O-])cc1[N+](=O)[O-]
IC50 (PC-3 [8]): 15 µM | Activity (PC-3 [9]): inactive | fold change (FC) (Putative nitroreductase [1]): 0.41 | viability at 48 h, up to 150 µM [2]: > 80% | Retention_time (Putative nitroreductase [4]): 16.85 min | Activity (Hep 3B2 [5]): >80% | Activity (PC-3 [11]): >80% | viability at 24 h, up to 150 µM [6]: > 80% | Activity (Hep 3B2 [7]): >80% | Activity (PC-3 [12]): >80%

B1: Putative nitroreductase (Staphylococcus saprophyticus subsp. saprophyticus ATCC 15305 = NCTC 7292) (protein)
chain: MINNNFEEILMNRKSVKVFDEQVKIPKAEMDEMIKKATTAPSSVNMQPWRFLVVESDEGKDTLRPLIRFNTRQNDSSAAMVVIFGDMKSQTNAEEIYGNAVKHDLMPEEVKQEMLKKVIPLYDNAPKEQMNDIVKIDSSLAAMQFMLVAKAHGYDTNPIGGFESDQIADAFGIDSERYVPVLIVAIGKAKNPAHGSYRLPTETVTKYV
Km [13]: 9.95 µM | kcat [13]: 0.234 s⁻¹ | kcat/Km [13]: 26500 M⁻¹ s⁻¹ | Km [14]: 104 µM | kcat [14]: 0.404 s⁻¹ | kcat/Km [14]: 3900 M⁻¹ s⁻¹ | Km [15]: 255 µM | kcat [15]: 3.4 s⁻¹ | kcat/Km [15]: 13300 M⁻¹ s⁻¹ | Km [16]: 137 µM | kcat [16]: 0.315 s⁻¹ | kcat/Km [16]: 2300 M⁻¹ s⁻¹ | Km [17]: 444 µM | kcat [17]: 3.1 s⁻¹ | kcat/Km [17]: 6970 M⁻¹ s⁻¹ | Km [18]: 14 µM | kcat [18]: 0.37 s⁻¹ | kcat/Km [18]: 26500 M⁻¹ s⁻¹ | Km [19]: 15.7 µM | kcat [19]: 0.1 s⁻¹ | kcat/Km [19]: 8270 M⁻¹ s⁻¹

B2: Nitroreductase (Bacillus amyloliquefaciens) (protein)
chain: MKVLVLAVHPDMENSAVNKAWAEELKKHDELTVRELYKEYPDGQIDAEKERQLCEQYDRIVFQFPLYWYSAPPLLKTWMDHVLSYGWAYGSKGKALHGKELMLAVSVGAGEDAYQAGGSNHFTLSELLRPFQAMANFTGMTYLPAFALYGVNGADATDIHDNAKRLAAYIKKSF
Km [20]: 618 µM | kcat [20]: 8.2 s⁻¹ | kcat/Km [20]: 13300 M⁻¹ s⁻¹
